From PMC10127574 (ACS chemical biology, 2015)
pIC50, pKi: −log10 of the molar value. Read-outs that look alike come from different tables or passages of the source.

What was measured:
[1] = biological target: T1, WT-IDE (Homo sapiens, UniProt P14735); experiment: IDE activity in the presence of reducing agents / reversal by DTT; format: biochemical
T1 sequence (P14735 1-1019): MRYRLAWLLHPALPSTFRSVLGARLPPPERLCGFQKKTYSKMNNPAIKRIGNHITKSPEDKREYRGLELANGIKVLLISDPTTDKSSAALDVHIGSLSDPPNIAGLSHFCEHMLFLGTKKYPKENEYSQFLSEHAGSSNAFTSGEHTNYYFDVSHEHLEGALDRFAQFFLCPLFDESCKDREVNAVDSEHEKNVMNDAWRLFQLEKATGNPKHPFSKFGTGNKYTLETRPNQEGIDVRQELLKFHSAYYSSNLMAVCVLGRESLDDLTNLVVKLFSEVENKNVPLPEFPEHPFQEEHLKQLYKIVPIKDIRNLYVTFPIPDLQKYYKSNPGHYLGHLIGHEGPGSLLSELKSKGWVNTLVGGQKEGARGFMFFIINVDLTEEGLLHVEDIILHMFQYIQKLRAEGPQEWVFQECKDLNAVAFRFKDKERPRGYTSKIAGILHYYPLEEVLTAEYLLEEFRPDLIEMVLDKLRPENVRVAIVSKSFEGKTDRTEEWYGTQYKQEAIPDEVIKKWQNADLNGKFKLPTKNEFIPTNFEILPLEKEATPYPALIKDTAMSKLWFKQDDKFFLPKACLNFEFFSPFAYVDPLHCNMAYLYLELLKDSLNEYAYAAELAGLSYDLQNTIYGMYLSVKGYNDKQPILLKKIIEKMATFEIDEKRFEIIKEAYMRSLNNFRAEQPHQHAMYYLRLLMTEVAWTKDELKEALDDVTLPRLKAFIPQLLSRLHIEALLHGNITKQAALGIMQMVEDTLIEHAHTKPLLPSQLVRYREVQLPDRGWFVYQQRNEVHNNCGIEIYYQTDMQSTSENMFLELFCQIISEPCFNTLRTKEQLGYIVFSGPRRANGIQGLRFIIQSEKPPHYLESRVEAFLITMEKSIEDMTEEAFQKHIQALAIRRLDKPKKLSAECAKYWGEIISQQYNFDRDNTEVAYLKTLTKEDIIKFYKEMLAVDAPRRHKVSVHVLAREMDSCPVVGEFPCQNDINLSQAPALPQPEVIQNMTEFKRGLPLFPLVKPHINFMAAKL

[2] = biological target: T2, intracellular pools of IDE (Homo sapiens, UniProt P14735); experiment: intracellular IDE activity after incubation of intact HEK cells; format: cell-based; conditions: 10 μM, 36 h
T2 sequence (P14735 1-1019): T1 sequence (P14735 1-1019)
How it was run: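 Confluent HEK monolayers were exposed 36 h to 10 μM compound or DMSO vehicle, and conditioned medium was collected. Cells were washed 3× in PBS and held 30 min in hypotonic 50 mM Tris-HCl at 4 °C. They were scraped, extruded 3× through a 30G needle and spun 10,000 × g, 10 min, 4 °C. Supernatant activity was assayed by FAßB degradation without or with 1 mM DTT.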

[3] = biological target: T1, WT-IDE; experiment: kinetics of irreversible inhibition; format: biochemical; conditions: WT-IDE 2 nM, FRET1 5 μM; rate constant of irreversible step
How it was run: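 Recombinant WT-IDE (2 nM) and FRET1 substrate (5 μM) were monitored continuously at 3-s intervals, starting immediately after adding inhibitor at several concentrations. Curve fits gave observed rate constants, which were plotted against inhibitor concentration. A hyperbolic fit gave kinhib and KM. LE was taken as ΔG/heavy atoms using KM; SEI as pKM/tPSA/100 Å2.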

[4] = tested on: IDE mutant sC819; experiment: inhibition of single-cysteine IDE mutant sC819; format: biochemical, human; conditions: Figure 3B
[5] = biological target: T3, extracellular IDE (Homo sapiens, UniProt P14735); experiment: cell-based IDE activity assay; conditions: for activity by hit cutoff criteria: Table 1 screening assays
T3 sequence (P14735 1-1019): T1 sequence (P14735 1-1019)
How it was run: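 Extracellular IDE secreted by HEK-293 cells, harvested mechanically rather than by trypsin, served as the endogenous enzyme source. Activity was read by fluorescence polarization with fluoresceinated, biotinylated Aß peptide (FAßB) in DTT-free solutions. The primary screen used a nominal compound concentration of 6 μM. Confirmed hits were retested in dose-response format to give apparent IC50.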

[6] = biological target: T4, cysteine-free form of IDE (CF-IDE) (Homo sapiens, UniProt P14735, C819S, form not given); experiment: IDE activity assay with FRET1 using cysteine-free IDE; format: biochemical; conditions: read-out: ki CF-IDE
T4 sequence (P14735 42-1019 C819S): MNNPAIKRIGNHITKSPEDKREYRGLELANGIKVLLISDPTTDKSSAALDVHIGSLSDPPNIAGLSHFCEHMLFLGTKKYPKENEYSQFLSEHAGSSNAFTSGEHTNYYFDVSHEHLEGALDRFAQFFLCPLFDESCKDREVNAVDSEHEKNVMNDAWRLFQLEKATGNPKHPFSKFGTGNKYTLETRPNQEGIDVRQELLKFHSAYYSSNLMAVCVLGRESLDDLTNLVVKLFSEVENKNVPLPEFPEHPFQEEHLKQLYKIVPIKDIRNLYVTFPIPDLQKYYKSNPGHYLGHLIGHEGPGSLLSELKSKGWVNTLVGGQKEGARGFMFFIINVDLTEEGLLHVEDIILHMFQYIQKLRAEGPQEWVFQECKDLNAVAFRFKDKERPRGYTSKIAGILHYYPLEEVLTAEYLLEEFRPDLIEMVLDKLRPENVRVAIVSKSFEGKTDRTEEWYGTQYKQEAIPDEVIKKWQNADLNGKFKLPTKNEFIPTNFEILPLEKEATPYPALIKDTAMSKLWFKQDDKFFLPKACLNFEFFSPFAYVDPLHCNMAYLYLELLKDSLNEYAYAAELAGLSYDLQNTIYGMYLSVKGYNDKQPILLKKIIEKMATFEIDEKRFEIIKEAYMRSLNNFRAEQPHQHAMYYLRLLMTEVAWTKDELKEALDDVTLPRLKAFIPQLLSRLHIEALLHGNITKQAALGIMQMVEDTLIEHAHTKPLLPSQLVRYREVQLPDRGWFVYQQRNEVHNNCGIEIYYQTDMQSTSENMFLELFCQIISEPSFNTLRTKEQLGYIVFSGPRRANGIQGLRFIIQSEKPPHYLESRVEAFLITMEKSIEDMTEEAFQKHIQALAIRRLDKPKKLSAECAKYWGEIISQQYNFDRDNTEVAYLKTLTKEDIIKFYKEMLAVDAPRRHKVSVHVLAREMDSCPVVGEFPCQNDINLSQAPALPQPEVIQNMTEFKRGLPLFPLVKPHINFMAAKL

[7] = tested on: IDE mutant sC812; experiment: inhibition of single-cysteine IDE mutant sC812; format: biochemical, human; conditions: Figure 3B
[8] = biological target: T1, WT-IDE; experiment: test for irreversible inhibition by 100-fold dilution; format: biochemical; conditions: 100 nM IDE with high inhibitor concentration 30 min, then 100-fold dilution
How it was run: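 Recombinant WT-IDE activity was measured with FRET1 substrate in DTT-free solutions under three conditions. (1) 1 nM enzyme with "high" inhibitor concentrations. (2) 1 nM enzyme with 100-fold lower concentrations. (3) 100 nM enzyme preincubated 30 min with "high" concentrations, then diluted 100-fold to 1 nM enzyme and "low" inhibitor before assay. Reversible and irreversible reference inhibitors were run alongside.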

[9] = biological target: T5, recombinant wild-type IDE (WT-IDE) (Homo sapiens, UniProt P14735); experiment: cell-free IDE activity assay with fluorogenic peptide substrate FRET1; format: biochemical
T5 sequence (P14735 1-1019): T1 sequence (P14735 1-1019)

[10] = read-out: IC50^app cell-based, Table 1, HEK-293 cells, extracellular IDE
[11] = read-out: IC50^app cell-free, Table 1, WT-IDE, FRET1

Question: `O=c1c2ccccc2sn1-c1cc(S(=O)(=O)N2CCOCC2)ccc1N1CCOCC1` [Compound 1] was tested. Which “reversibility of WT-IDE inhibition by treatment with dithiothreitol” value ([1]; DTT treatment, Figure 2E) did it give?
Answer: reversible

Question: What about the “activity in the presence of excess DTT, ß-mercaptoethanol or reduced glutathione” value ([1]; excess reducing agent, Supplementary Figure S1A) of the same compound?
Answer: no activity was detected

Question: What about the “effect on intracellular pools of IDE after prolonged incubation of intact cells” value [2] of the same compound?
Answer: unaffected

Question: What about the kinhib [3] of the same compound?
Answer: 2.05 min⁻¹

Question: And the “inhibition of single-cysteine mutant sC819” value [4]?
Answer: strongly inhibited

Question: What about the pIC50 [5, 10] of the same compound?
Answer: 5.85

Question: And the pIC50 ([5]; read-out: IC50^app cell-based, Table 2)?
Answer: 5.85

Question: And the pKi [6]?
Answer: 5.09

Question: What about the “inhibition of single-cysteine mutant sC812” value [7] of the same compound?
Answer: no significant effect

Question: What about the “reversibility of inhibition in dilution experiments” value [8] of the same compound?
Answer: irreversible

Question: And the pIC50 ([9]; read-out: IC50^app against WT-IDE, cell-free)?
Answer: 6.63

Question: What about the pIC50 [9, 11] of the same compound?
Answer: 6.64

Question: With `O=C(O)c1ccccc1NS(=O)(=O)c1cccc(-n2sc3ccccc3c2=O)c1` [Compound 2] as the compound, how does the pIC50 [5, 10] read?
Answer: 5.68

Question: What about the pIC50 [9, 11] of the same compound?
Answer: 6.27

Question: How did the pIC50 [5, 10] turn out when `Cc1ccc(-n2sc3ccccc3c2=O)cc1S(=O)(=O)N1CCCCC1` [Compound 3] was run?
Answer: 5.40

Question: What about the pIC50 [9, 11] of the same compound?
Answer: 5.99

Question: `O=c1c2ccccc2sn1-c1cc(S(=O)(=O)N2CCOCC2)ccc1N1CCCC1` [Compound 4] was tested. Which pIC50 [5, 10] did it give?
Answer: 5.25

Question: What about the pIC50 [9, 11] of the same compound?
Answer: 5.95

Question: `CN(C)S(=O)(=O)c1cccc(-n2sc3ccccc3c2=O)c1` [Compound 5] was tested. Which “activity by hit cutoff criteria” value [5] did it give?
Answer: inactive

Question: What about the pIC50 [5, 10] of the same compound?
Answer: < 5.00

Question: `O=c1c2ccccc2sn1-c1ccc(S(=O)(=O)N2CCCC2)cc1` [Compound 6] was tested. Which “activity by hit cutoff criteria” value [5] did it give?
Answer: inactive

Question: What about the pIC50 [5, 10] of the same compound?
Answer: < 5.00

Question: And the pIC50 [9, 11]?
Answer: < 5.00

Question: What does the source list for `O=c1c2cc(F)ccc2sn1-c1ccccc1` [Compound 7]?
Answer: activity by hit cutoff criteria [5]: active; pIC50 [5, 10]: 5.41; pIC50 [9, 11]: 5.74

Question: Which kinhib [3] does the source give for `O=c1c2cc(C(F)(F)F)ccc2sn1-c1cc(S(=O)(=O)N2CCOCC2)ccc1N1CCOCC1` [Compound 9, 2-(2-morpholin-4-yl-5-morpholin-4-ylsulfonylphenyl)-5-(trifluoromethyl)-1,2-benzothiazol-3-one] here?
Answer: 15.3 min⁻¹

Question: What about the pIC50 [5] of the same compound?
Answer: 6.92

Question: And the pKi [6]?
Answer: 5.10

Question: What about the pIC50 [9] of the same compound?
Answer: 7.15

Question: With `CCN1C(=O)C=CC1=O` [NEM, N-ethylmaleimide, reference compound] as the compound, how does the “inhibition of single-cysteine mutant sC819” value [4] read?
Answer: completely inhibited

Question: What about the “inhibition of single-cysteine mutant sC812” value [7] of the same compound?
Answer: completely inhibited

Question: And the “reversibility of inhibition in dilution experiments” value [8]?
Answer: irreversible
